{"source": "BindingDB's records for doi:10.1021/jm990396t", "about": "(Glaxo Wellcome Research and Development, 2000)", "biological_target": "Kynurenine 3-monooxygenase (Rattus norvegicus, UniProt O88867)", "sequence (O88867 whole entry)": "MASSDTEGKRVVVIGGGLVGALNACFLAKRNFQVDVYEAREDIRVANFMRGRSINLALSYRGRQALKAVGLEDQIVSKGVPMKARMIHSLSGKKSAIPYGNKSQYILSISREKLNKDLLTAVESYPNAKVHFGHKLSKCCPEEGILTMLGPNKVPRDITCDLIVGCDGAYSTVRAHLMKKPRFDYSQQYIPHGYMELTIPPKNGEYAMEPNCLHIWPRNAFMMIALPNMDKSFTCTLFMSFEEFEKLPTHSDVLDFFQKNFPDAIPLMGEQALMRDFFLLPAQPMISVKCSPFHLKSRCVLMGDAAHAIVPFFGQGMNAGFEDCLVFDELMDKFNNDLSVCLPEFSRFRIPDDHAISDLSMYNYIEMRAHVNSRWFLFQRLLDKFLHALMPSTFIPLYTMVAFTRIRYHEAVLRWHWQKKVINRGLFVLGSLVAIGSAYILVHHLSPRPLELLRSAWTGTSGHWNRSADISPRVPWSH", "assay": "Inhibition of Kynurenine-3-hydroxylase enzyme isolated from the rat liver", "summary_of_the_method": "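Enzyme source: P2 mitochondrial pellet from rat liver, resuspended in 0.32 M sucrose. Activity measured as ³HOH release from 3-[³H]-L-kynurenine at its K_m concentration, 37 °C, under conditions linear with time and enzyme protein. Five inhibitor concentrations tested. IC50 taken as the mean of at least 2 experiments run in duplicate, with variation <20%.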"}
{"smiles": "COC(=O)C(=O)CC(=O)c1ccc(Br)cc1", "note": "[4-(4-Bromo-phenyl)-2-hydroxy-4-oxo-but-2-enoic acid methyl ester]", "values": [{"measurement": "IC50", "value": 1900, "unit": "nM"}]}
{"smiles": "COC(=O)C(=O)CC(=O)c1ccc(Cl)c(Cl)c1", "note": "[4-(3,4-Dichloro-phenyl)-2-hydroxy-4-oxo-but-2-enoic acid methyl ester]", "values": [{"measurement": "IC50", "value": 1900, "unit": "nM"}]}
{"smiles": "COC(=O)C(=O)CC(=O)c1cccc(Cl)c1", "note": "[4-(3-Chloro-phenyl)-2-hydroxy-4-oxo-but-2-enoic acid methyl ester]", "values": [{"measurement": "IC50", "value": 1900, "unit": "nM"}]}
{"smiles": "O=C(O)C(=O)CC(=O)c1cccc(Br)c1", "note": "[(Z)-4-(3-Bromo-phenyl)-2-hydroxy-4-oxo-but-2-enoic acid]", "values": [{"measurement": "IC50", "value": 1700, "unit": "nM"}]}
